Results taken from ChEMBL document CHEMBL3272072 (J Med Chem, 1976).
Activity calls are given as the source filed them. No cut-off for these calls is given here.

What was measured:
Canis familiaris [1] = test: Decrease in systemic arterial blood pressure in dog at >5 ng/kg, iv measured for 2 to 20 mins after drug dosage; assay type: functional, organism-based; details: Canis lupus familiaris; Artery
[2] = target: Substance-P receptor (Cavia porcellus) (UniProt P30547); test: Agonist activity at NK1 receptor in guinea pig ileum assessed as increase in muscle tone; assay type: tissue-based
Chain of Substance-P receptor (Cavia porcellus) (P30547 whole entry): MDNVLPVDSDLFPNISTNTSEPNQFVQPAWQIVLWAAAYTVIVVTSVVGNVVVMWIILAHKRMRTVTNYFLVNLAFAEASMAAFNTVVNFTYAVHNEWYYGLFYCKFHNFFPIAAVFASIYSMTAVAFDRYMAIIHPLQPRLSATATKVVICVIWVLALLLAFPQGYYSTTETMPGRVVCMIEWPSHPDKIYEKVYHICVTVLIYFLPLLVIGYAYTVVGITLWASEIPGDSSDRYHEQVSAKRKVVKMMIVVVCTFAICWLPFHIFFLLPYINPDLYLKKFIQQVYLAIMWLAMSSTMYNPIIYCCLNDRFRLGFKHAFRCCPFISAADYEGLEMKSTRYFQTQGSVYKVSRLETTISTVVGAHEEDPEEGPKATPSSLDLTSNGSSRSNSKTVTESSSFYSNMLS
Method in brief: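 Guinea pig ileum segment suspended in a 3-ml bath of oxygenated Tyrode's solution at 38°, with contractile response recorded.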

[3] = target: Substance-P receptor (Rattus norvegicus) (UniProt P14600); test: Antagonist activity at NK1 receptor in Sprague-Dawley rat pituitary gland assessed as inhibition of LH release by radioimmunoassay in presence of LH-RH
Chain of Substance-P receptor (Rattus norvegicus) (P14600 whole entry): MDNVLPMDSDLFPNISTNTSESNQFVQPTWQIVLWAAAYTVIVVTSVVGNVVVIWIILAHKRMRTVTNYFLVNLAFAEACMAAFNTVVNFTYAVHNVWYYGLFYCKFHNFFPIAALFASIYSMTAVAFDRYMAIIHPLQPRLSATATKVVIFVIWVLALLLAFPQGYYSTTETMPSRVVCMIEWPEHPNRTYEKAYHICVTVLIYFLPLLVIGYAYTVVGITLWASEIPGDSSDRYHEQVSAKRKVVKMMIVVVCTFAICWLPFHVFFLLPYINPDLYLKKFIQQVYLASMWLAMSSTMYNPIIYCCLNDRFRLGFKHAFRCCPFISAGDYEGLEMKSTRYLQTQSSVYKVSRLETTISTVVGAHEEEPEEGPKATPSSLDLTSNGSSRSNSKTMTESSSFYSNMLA
Method in brief: (§1)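 Anterior pituitaries from 20-day-old female Sprague-Dawley rats, two per 1 ml lactated Ringer's, incubated 6 hr at 37° with shaking. Medium was replaced hourly and assayed by RIA for LH, FSH, GH, PRL and TSH. Peptide was added after two preincubation periods (I3–I6), with LH-RH at I5 and I6. Agonism was read from I3/I4 release and antagonism from I5/I6. Values are in ng of NIH reference standards.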

[4] = target: Substance-P receptor (Rattus norvegicus) (UniProt P14600); test: Antagonist activity at NK1 receptor in Sprague-Dawley rat pituitary gland assessed as inhibition of FSH release by radioimmunoassay in presence of LH-RH; method in brief: as §1
Pituitary gland [5] = test: Effect on growth hormone release in Sprague-Dawley rat pituitary gland at 100 ug/ml by radioimmunoassay; assay type: functional, tissue-based; method in brief: as §1
Pituitary gland [6] = test: Effect on prolactin release in Sprague-Dawley rat pituitary gland at 100 ug/ml by radioimmunoassay; assay type: functional, tissue-based; method in brief: as §1
Pituitary gland [7] = test: Effect on thyrotropin hormone release in Sprague-Dawley rat pituitary gland at 100 ug/ml by radioimmunoassay; assay type: functional, tissue-based; method in brief: as §1
[8] = Retardation factor of the compound using EtOAc-Pyr-HOAc-H2O at ratio of 5:5:1:3 as solvent system by thin layer chromatography; assay type: physicochemical
[9] = Retardation factor of the compound using CHCl3-MeOH-concentrated NH4OH at ratio of 60:45:20 as solvent system by thin layer chromatography; assay type: physicochemical
[10] = Retardation factor of the compound using EtOH-H2O at ratio of 7:3 as solvent system by thin layer chromatography; assay type: physicochemical
[11] = Retardation factor of the compound using n-BuOH-HOAc-EtOAc-H2O at ratio of 1:1:1:1 as solvent system by thin layer chromatography; assay type: physicochemical
[12] = Retardation factor of the compound using n-PrOH-1N HOAc at ratio of 2:1 as solvent system by thin layer chromatography; assay type: physicochemical
Canis familiaris [13] = test: Decrease in systemic arterial blood pressure in dog at 10 ng/kg, iv measured for 2 to 20 mins after drug dosage (reference value: 140 mmHg); assay type: functional, Canis lupus familiaris, Artery
[14] = target: Substance-P receptor (Rattus norvegicus) (UniProt P14600); test: Agonist activity at NK1 receptor in Sprague-Dawley rat pituitary gland assessed as change in LH release at 1000 ng/ml by radioimmunoassay (reference value: -11 +/- 27 ng/ml)
[15] = target: Substance-P receptor (Rattus norvegicus) (UniProt P14600); test: Agonist activity at NK1 receptor in Sprague-Dawley rat pituitary gland assessed as change in LH release at 10000 ng/ml by radioimmunoassay (reference value: -11 +/- 27 ng/ml)
[16] = target: Substance-P receptor (Rattus norvegicus) (UniProt P14600); test: Agonist activity at NK1 receptor in Sprague-Dawley rat pituitary gland assessed as change in LH release at 100000 ng/ml by radioimmunoassay (reference value: -11 +/- 27 ng/ml)
[17] = target: Substance-P receptor (Rattus norvegicus) (UniProt P14600); test: Agonist activity at NK1 receptor in Sprague-Dawley rat pituitary gland assessed as change in FSH release at 1000 ng/ml by radioimmunoassay (reference value: 613 +/- 203 ng/ml)
[18] = target: Substance-P receptor (Rattus norvegicus) (UniProt P14600); test: Agonist activity at NK1 receptor in Sprague-Dawley rat pituitary gland assessed as change in FSH release at 10000 ng/ml by radioimmunoassay (reference value: 613 +/- 203 ng/ml)
[19] = target: Substance-P receptor (Rattus norvegicus) (UniProt P14600); test: Agonist activity at NK1 receptor in Sprague-Dawley rat pituitary gland assessed as change in FSH release at 100000 ng/ml by radioimmunoassay (reference value: 613 +/- 203 ng/ml)

Activity [2]: Active | inhibition [3]: inactive | inhibition [4]: inactive | Rf [8]: 0.9 | Rf [9]: 0.13 | Rf [10]: 0 | Rf [11]: 0.09 | Rf [12]: 0.05 | Activity [14]: -13 ng/mL | Activity [15]: 11 ng/mL | Activity [16]: 68 ng/mL | Activity [17]: 666 ng/mL | Activity [18]: 586 ng/mL | Activity [19]: 1330 ng/mL
Structure (SMILES): CSCC[C@H](NC(=O)[C@H](CC(C)C)NC(=O)CNC(=O)[C@H](Cc1ccc(O)cc1)NC(=O)[C@H](Cc1ccccc1)NC(=O)[C@H](CCC(N)=O)NC(=O)[C@H](CCC(N)=O)NC(=O)[C@@H]1CCCN1C(=O)[C@H](CCCCN)NC(=O)[C@@H]1CCCN1C(=O)[C@@H](N)CCCNC(=N)N)C(N)=O
inhibition (Canis familiaris [1]): Active | Activity (Pituitary gland [5]): inactive | Activity (Pituitary gland [6]): inactive | Activity (Pituitary gland [7]): inactive | Activity (Canis familiaris [13]): 110 mmHg
